Consider ten compounds from ChEMBL document CHEMBL5104229, “Novel tetrahydropyrimidinyl-substituted benzimidazoles and benzothiazoles: synthesis, antibacterial activity, DNA interactions and ADME profiling” (RSC Med Chem, 2022).

Converted amounts (≈) assume the structure as drawn. The source made the active and inactive calls. No cut-off for these calls is given here.

One data set has as its system Staphylococcus aureus. The data set can be described thus: Antibacterial activity against Staphylococcus aureus ATCC 29213 incubated assessed as inhibition of bacterial growth for 20 to 22 hrs by broth microdilution method. Format: functional. The following applies: time 20-22 hrs. Put shortly:
(§1)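 Broth microdilution per CLSI in cation-adjusted Mueller–Hinton broth, twofold dilutions over […]. Inoculum by direct colony suspension, 5 × 10^4 CFU per well. E. coli and S. aureus grown on MHA; E. faecalis, M. catarrhalis and streptococci on MHA with 5% sheep blood; streptococcal broth supplemented with 5% horse serum. MIC read visually after 20–22 h at 37 °C, ambient air.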
On the technique in general: Dilution methods test growth across graded concentrations, often in twofold steps.

Another data set deals with Escherichia coli. Put plainly: Antibacterial activity against hypersensitive AcrAB deficient Escherichia coli assessed as inhibition of bacterial growth incubated for 20 to 22 hrs by broth microdilution method. Format: functional. The following applies: time 20-22 hrs. Put shortly: as §1
In the next data set the test system is Enterococcus faecalis. The data set can be described thus: Antibacterial activity against Enterococcus faecalis ATCC29212 assessed as inhibition of bacterial growth incubated for 20 to 22 hrs by broth microdilution method. Format: functional. The following applies: time 20-22 hrs. Put shortly: as §1
The next data set relates to Moraxella catarrhalis. The data set can be described thus: Antibacterial activity against Moraxella catarrhalis ATCC 23246 assessed as inhibition of bacterial growth incubated for 20 to 22 hrs by broth microdilution method. In kind it is functional. The following applies: time 20-22 hrs. A digest of the protocol:
as §1

The test system of data set [1] is Streptococcus pneumoniae. Put plainly: Antibacterial activity against Macrolide resistant Streptococcus pneumoniae clinical isolate B0326 assessed as inhibition of bacterial growth incubated for 20 to 22 hrs by broth microdilution method. Format: functional. The following applies: time 20-22 hrs. A digest of the protocol:
(§2)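 CLSI broth microdilution MIC in cation-adjusted Mueller Hinton broth supplemented with 5% horse serum for streptococci. Twofold dilutions across a 128–0.25 range. Strains grown on MHA with 5% sheep blood; inoculum by direct colony suspension, 5 × 10^4 CFU per well. Read visually after 20–22 h at 37 °C in ambient air; azithromycin and ampicillin as reference antibiotics.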

The subject of data set [2] is Streptococcus pyogenes. Put plainly: Antibacterial activity against Macrolide sensitive Streptococcus pyogenes clinical isolate B0542 assessed as inhibition of bacterial growth incubated for 20 to 22 hrs by broth microdilution method. Format: functional. The following applies: time 20-22 hrs. Put shortly:
as §1

Data set [3] deals with Streptococcus pneumoniae. Put plainly: Antibacterial activity against Macrolide sensitive Streptococcus pneumoniae clinical isolate B0652 assessed as inhibition of bacterial growth incubated for 20 to 22 hrs by broth microdilution method. Format: functional. The following applies: time 20-22 hrs. A digest of the protocol: as §2
The test system of data set [4] is Streptococcus pyogenes. The data set can be described thus: Antibacterial activity against Macrolide resistant Streptococcus pyogenes clinical isolate B0545 assessed as inhibition of bacterial growth incubated for 20 to 22 hrs by broth microdilution method. In kind it is functional. The following applies: time 20-22 hrs. A digest of the protocol: as §2
The subject of data set [5] is Calf thymus DNA. The data set can be described thus: Binding affinity to calf thymus double stranded DNA minor groove assessed as assessed as effect on CD spectrum at pH 7 by CD spectroscopy. The following applies: Bos taurus. In kind it is nucleic-acid assay. Put shortly: (§3)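 CD titration at 25 °C, sodium cacodylate buffer pH 7, I = 0.05 mol dm−3: portions of compound stock (1 × 10−3 mol dm−3 in water, or DMSO for one compound) added to polynucleotide, e.g. poly(dAdT)2 at 2.0 × 10−5 mol dm−3. Scan 500–220 nm, 200 nm min−1, 3 accumulations. Polynucleotide concentration as phosphate.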

A short description of data set [6]: Cytotoxicity against human HepG2 cells assessed as reduction in cell viability incubated overnight by MTT assay. Format: toxicity, cell-based.
Data set [7] concerns AT rich DNA. The data set can be described thus: Binding affinity to double stranded [poly(dA-dT)2] DNA (unknown origin) minor groove assessed as effect on CD spectrum at pH 7 by CD spectroscopy. In kind it is nucleic-acid assay. Put shortly: as §3
In data set [8] the test system is Calf thymus DNA. The data set can be described thus: Binding affinity to calf thymus double stranded DNA assessed as stabilization of DNA by measuring change in melting temperature at pH 7 by UV/Vis-spectrophotometry. In kind it is nucleic-acid assay. The following applies: Bos taurus. Put shortly:
(§4)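 Thermal denaturation in sodium cacodylate buffer, pH 7.0, I = 0.05 mol dm−3, compound/polynucleotide ratio r = 0.3. Absorbance at 260 nm followed versus temperature, ligand absorbance subtracted, scale normalized. Tm from first-derivative maximum, checked by tangent method. ΔTm = Tm(complex) − Tm(free nucleic acid), mean of at least two runs, error ±0.5 °C. ctDNA sonicated and filtered.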

The subject of data set [9] is AT rich DNA. The data set can be described thus: Binding affinity to double stranded [poly(dA-dT)2] DNA (unknown origin) assessed as stabilization of DNA by measuring change in melting temperature at pH 7 by UV/Vis-spectrophotometry. Format: nucleic-acid assay. The following applies: Homo sapiens. A digest of the protocol: as §4
The subject of data set [10] is AT rich DNA. The data set can be described thus: Binding affinity to double stranded [poly(dA-dT)2] DNA (unknown origin) assessed as change in fluorescence intensity at pH 7 by fluorescence spectroscopy relative to control. In kind it is nucleic-acid assay. The following applies: Homo sapiens. A digest of the protocol:
(§5)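 Fluorimetric titration at 25 °C, sodium cacodylate buffer pH 7.0, I = 0.05 mol dm−3: polynucleotide portions added to compound (e.g. 1 × 10−6 mol dm−3). Excitation ≥ 300 nm to avoid inner filter effect. Data fitted by Scatchard equation, recalculated at fixed n = 0.2 [bound compound]/[polynucleotide]; I/I0 is the calculated complex fluorescence over starting compound fluorescence.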

For data set [11], the system named is AT rich DNA. Put plainly: Binding affinity to double stranded [poly(dA-dT)2] DNA (unknown origin) assessed as binding constant at pH 7 by fluorescence spectroscopy. In kind it is nucleic-acid assay. The following applies: Homo sapiens. Put shortly: as §5

Broadly, the MIC is the least concentration at which growth counts as inhibited. For the compound `COc1cc(-c2nc3ccc(C4=NCCCN4)cc3s2)ccc1OCc1c[nH]nn1.Cl`, the MIC was > 128 mg/L with Staphylococcus aureus, 128 mg/L in the data set on Escherichia coli, > 128 mg/L with Enterococcus faecalis and 32 mg/L in the data set with Moraxella catarrhalis.
As a reminder, the IC50 is the midpoint of a concentration-inhibition curve. The term ΔTm denotes the shift of the melting midpoint relative to a reference. On to `Cl.O=C(COc1ccc(-c2nc3ccc(C4=NCCCN4)cc3s2)cc1F)c1ccccc1`, for which the MIC with Streptococcus pneumoniae [1] stood at 128 mg/L; in the data set on Streptococcus pyogenes [2], 32 mg/L; in the data set with Streptococcus pneumoniae [3], 32 mg/L; in the data set with Streptococcus pyogenes [4] it was 128 mg/L; in the data set on Staphylococcus aureus, 128 mg/L; in the data set with Escherichia coli, 16 mg/L. Besides, the MIC was 128 mg/L with Enterococcus faecalis and 4 mg/L with Moraxella catarrhalis. For the same compound, the result in the data set with Calf thymus DNA [5] and in the data set on AT rich DNA [7] was Active. In addition, the IC50 in data set [6] was > 100 µM. Besides, the ΔTm in the data set on Calf thymus DNA [8] was 0 °C; with AT rich DNA [9], 3.8 °C.
As to `CC1(C)S[C@@H]2[C@H](NC(=O)[C@H](N)c3ccccc3)C(=O)N2[C@H]1C(=O)O` [AMPICILLIN], the minimum inhibitory concentration (MIC) in the data set on Streptococcus pneumoniae [1], with Streptococcus pyogenes [2], in the data set on Streptococcus pneumoniae [3] and in the data set on Streptococcus pyogenes [4] was 0.25 mg/L (≈ 0.715 µM) in each case.
For the compound `Cl.Fc1cc(-c2nc3ccc(C4=NCCCN4)cc3s2)ccc1OCc1c[nH]nn1`, the MIC is 128 mg/L in the data set with Staphylococcus aureus, > 128 mg/L with Escherichia coli, > 128 mg/L in the data set on Enterococcus faecalis and > 128 mg/L in the data set with Moraxella catarrhalis.
For `COc1cc(-c2nc3ccc(C4=NCCCN4)cc3s2)ccc1OCc1ccccn1.Cl`, the MIC with Staphylococcus aureus was > 128 mg/L; in the data set with Escherichia coli it was 128 mg/L; in the data set on Enterococcus faecalis, > 128 mg/L; in the data set with Moraxella catarrhalis, 32 mg/L.
`COc1cc(-c2nc3ccc(C4=NCCCN4)cc3s2)ccc1OCc1cn(Cc2ccccc2)nn1.Cl`: the MIC in the data set with Staphylococcus aureus was > 128 mg/L; in the data set with Escherichia coli it was 64 mg/L; with Enterococcus faecalis it was 128 mg/L; with Moraxella catarrhalis, 16 mg/L.
Taken in the same sequence, the figures for `Cl.c1ccc(Cn2cc(COc3ccc(-c4nc5ccc(C6=NCCCN6)cc5s4)cc3)nn2)cc1` were 128 mg/L, 32 mg/L, 128 mg/L and 4 mg/L.
Taken in the same sequence, the figures for `Cl.c1cc(-c2nc3ccc(C4=NCCCN4)cc3s2)ccc1OCc1c[nH]nn1` were > 128 mg/L, > 128 mg/L, > 128 mg/L and 32 mg/L.
On to `Cl.O=C(COc1ccc(-c2nc3ccc(C4=NCCCN4)cc3s2)cc1)c1ccccc1`, for which the result in the data set on Calf thymus DNA [5] and in the data set on AT rich DNA [7] was Active. Besides, the MIC in the data set on Staphylococcus aureus is 128 mg/L; in the data set on Escherichia coli, 32 mg/L; with Enterococcus faecalis, > 128 mg/L; in the data set with Moraxella catarrhalis, 8 mg/L. Moreover, the fold change (FC) in the data set with AT rich DNA [10] came out at 4.9. Further, the ΔTm was 0 °C with Calf thymus DNA [8] and 3.1 °C with AT rich DNA [9]. Moreover, in the data set on AT rich DNA [11], the log Ks turned out to be 5.3.
Take `CC[C@H]1OC(=O)[C@H](C)[C@@H](O[C@H]2C[C@@](C)(OC)[C@@H](O)[C@H](C)O2)[C@H](C)[C@@H](O[C@@H]2O[C@H](C)C[C@H](N(C)C)[C@H]2O)[C@](C)(O)C[C@@H](C)CN(C)[C@H](C)[C@@H](O)[C@]1(C)O` [AZITHROMYCIN]: the MIC in the data set with Streptococcus pneumoniae [1] was 16 mg/L (≈ 21.4 µM); with Streptococcus pyogenes [2] it was 0.125 mg/L (≈ 0.167 µM); in the data set with Streptococcus pneumoniae [3], 0.125 mg/L (≈ 0.167 µM); in the data set on Streptococcus pyogenes [4], 8 mg/L (≈ 10.7 µM); with Staphylococcus aureus, 2 mg/L (≈ 2.67 µM); in the data set with Escherichia coli, 0.5 mg/L (≈ 0.668 µM). The MIC is 0.125 mg/L (≈ 0.167 µM) in the data set with Enterococcus faecalis and 8 mg/L (≈ 10.7 µM) in the data set on Moraxella catarrhalis.
